Source: ChEMBL document CHEMBL4266041, “Hydroxybiphenylamide GroEL/ES Inhibitors Are Potent Antibacterials against Planktonic and Biofilm Forms of Staphylococcus aureus” (J Med Chem, 2018)

What was measured:
HEK293 = assay: Cytotoxicity against HEK293 cells assessed as reduction in cell viability after 48 hrs by Alamar Blue reporter assay; conditions: human, hek293, 48 h
Enterococcus faecium = assay: Antibacterial activity against Enterococcus faecium ATCC 19434 after 24 hrs by bacterial proliferation assay; type: functional, organism-based; conditions: ATCC 19434, 24 h
Staphylococcus aureus [1] = assay: Antibiofilm activity against Staphylococcus aureus Rosenbach ATCC 25923 after 24 hrs by crystal-violet based UV-Vis spectroscopy; type: functional, organism-based; conditions: Rosenbach ATCC 25923, 24 h
Outline: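 ATCC 25923 colony grown overnight in TSB at 37°C with shaking, precultured 1 h in TSB + 0.5% glucose, then diluted to OD600 0.01. Incubated stagnant at 37°C for 24 h with compound (100 µM–46 nM, 3-fold, DMSO), alongside bacteria-free baseline plates. Wells washed, crystal violet stained 15 min, developed in MeOH:AcOH:H2O, A595.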

Klebsiella pneumoniae = assay: Antibacterial activity against Klebsiella pneumoniae ATCC 13883 after 6 to 8 hrs by bacterial proliferation assay; type: functional, organism-based
Outline: (§1)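 Bacterial growth inhibition in liquid culture. The highest concentration tested was 100 µM. The mean was back-calculated from the average log value. Values above the top concentration were set 0.1 log unit higher.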

Staphylococcus aureus [2] = assay: Bactericidal activity against Staphylococcus aureus Rosenbach ATCC 25923 in biofilms preincubated for 24 hrs followed by compound wash out and measured after 24 hrs; type: functional, organism-based
Outline: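 ATCC 25923 preculture (TSB + 0.5% glucose, OD600 0.01) grown stagnant 24 h at 37°C to form biofilm, without compound. Wells washed 3× with PBS, then fresh TSB added with compound (100 µM–46 nM, 3-fold, DMSO) for 24 h at 37°C. Washed again, then recovered in fresh TSB 24 h at 37°C.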

E. coli GroEL/ES [3] = target: T1, E. coli GroEL/ES (Escherichia coli, UniProt P0A6F5); assay: Inhibition of Escherichia coli GroEL expressed in Escherichia coli DH5alpha/Escherichia coli GroES expressed in Escherichia coli BL21 (DE3) assessed as reduction in GroEL/GroES-mediated denatured MDH refolding after 20 to 40 mins by spectrometric analysis
T1 sequence (P0A6F5 whole entry, looked up): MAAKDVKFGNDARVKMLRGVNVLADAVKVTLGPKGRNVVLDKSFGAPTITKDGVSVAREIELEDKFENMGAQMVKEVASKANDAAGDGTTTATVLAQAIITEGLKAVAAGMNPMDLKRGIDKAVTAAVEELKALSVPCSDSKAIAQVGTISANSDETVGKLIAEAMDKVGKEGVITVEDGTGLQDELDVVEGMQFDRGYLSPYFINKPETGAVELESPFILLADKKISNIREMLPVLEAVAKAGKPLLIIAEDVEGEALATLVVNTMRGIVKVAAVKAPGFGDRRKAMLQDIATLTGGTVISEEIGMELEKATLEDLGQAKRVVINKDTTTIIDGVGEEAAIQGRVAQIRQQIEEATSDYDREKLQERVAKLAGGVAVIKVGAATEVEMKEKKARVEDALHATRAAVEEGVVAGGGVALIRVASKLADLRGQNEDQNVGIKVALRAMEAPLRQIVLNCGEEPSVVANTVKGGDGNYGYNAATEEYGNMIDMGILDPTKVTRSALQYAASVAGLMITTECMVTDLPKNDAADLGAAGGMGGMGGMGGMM
Outline: (§2)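 Uses E. coli GroEL/ES with a denatured MDH or rhodanese reporter. GroEL first forms a binary complex with the denatured reporter. Refolding is started by adding ATP and GroES, then reporter enzyme activity is read. DMSO is the negative control. IC50 values from replicate curves are log-averaged after ROUT outlier screening.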

Staphylococcus aureus [4] = assay: Bactericidal activity against planktonic growth of Staphylococcus aureus Rosenbach ATCC 25923 preincubated for 24 hrs followed by compound wash out and measured after 24 hrs; type: functional, organism-based
E. coli GroEL/ES [5] = target: T1, E. coli GroEL/ES; assay: Inhibition of Escherichia coli GroEL expressed in Escherichia coli DH5alpha/Escherichia coli GroES expressed in Escherichia coli BL21 (DE3) assessed as reduction in GroEL/GroES-mediated denatured rhodanese refolding after 45 mins by spectrometric analysis; outline: as §2
Acinetobacter baumannii = assay: Antibacterial activity against Acinetobacter baumannii ATCC 19606 after 24 hrs by bacterial proliferation assay; type: functional, organism-based; conditions: ATCC 19606 = CIP 70.34 = JCM 6841, 24 h; outline: as §1
[6] = Cytotoxicity against human THLE3 cells assessed as reduction in cell viability after 48 hrs by Alamar Blue reporter assay; conditions: 48 h
Staphylococcus aureus [7] = assay: Ratio of EC50 for bactericidal activity against Staphylococcus aureus Rosenbach ATCC 25923 in biofilms to EC50 for planktonic growth of Staphylococcus aureus Rosenbach ATCC 25923; type: functional
Staphylococcus aureus [8] = assay: Antibacterial activity against methicillin-resistant Staphylococcus aureus ATCC BAA-44 after 6 to 8 hrs by bacterial proliferation assay; type: functional, organism-based; conditions: Staphylococcus aureus, ATCC BAA-44
[9] = target: T2, Thiosulfate sulfurtransferase (Homo sapiens, UniProt Q16762); assay: Inhibition of refolded rhodanese (unknown origin) preincubated with Escherichia coli GroEL/GroES for 60 mins in absence of compound followed by compound addition by spectrometric analysis
T2 sequence (Q16762 whole entry): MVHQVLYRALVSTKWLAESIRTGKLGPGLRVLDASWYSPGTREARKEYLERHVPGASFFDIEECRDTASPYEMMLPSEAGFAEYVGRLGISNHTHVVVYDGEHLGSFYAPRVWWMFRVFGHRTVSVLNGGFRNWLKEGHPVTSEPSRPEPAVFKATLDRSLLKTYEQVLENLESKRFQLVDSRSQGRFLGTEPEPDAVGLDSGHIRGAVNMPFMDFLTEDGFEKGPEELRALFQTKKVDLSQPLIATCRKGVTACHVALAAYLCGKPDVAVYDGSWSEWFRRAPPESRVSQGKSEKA

Pseudomonas aeruginosa = assay: Antibacterial activity against Pseudomonas aeruginosa ATCC 10145 after 24 hrs by bacterial proliferation assay; type: functional, organism-based; conditions: ATCC 10145, 24 h; outline: as §1
Enterobacter cloacae = assay: Antibacterial activity against Enterobacter cloacae subsp. cloacae ATCC 13047 after 24 hrs by bacterial proliferation assay; type: functional, organism-based; conditions: subsp. cloacae ATCC 13047, 24 h; outline: as §1
Staphylococcus aureus [10] = assay: Antibacterial activity against Staphylococcus aureus ATCC 25923 after 6 to 8 hrs by bacterial proliferation assay; type: functional, organism-based
[11] = Inhibition of refolded MDH (unknown origin) preincubated with Escherichia coli GroEL/GroES for 45 mins in absence of compound followed by compound addition and measured for 20 to 35 mins by spectrometric analysis
HSP60/HSP10 = HSP60/HSP10 (Homo sapiens, UniProt P10809); assay: Inhibition of human N-terminal octa-His-tagged HSP60 expressed in Escherichia coli Rosetta(DE3) pLysS/human HSP10 expressed in Escherichia coli Rosetta(DE3) assessed as reduction in HSP60/HSP10-mediated denatured MDH refolding after 40 to 60 mins by spectrometric analysis
Chain of HSP60/HSP10 (P10809 whole entry): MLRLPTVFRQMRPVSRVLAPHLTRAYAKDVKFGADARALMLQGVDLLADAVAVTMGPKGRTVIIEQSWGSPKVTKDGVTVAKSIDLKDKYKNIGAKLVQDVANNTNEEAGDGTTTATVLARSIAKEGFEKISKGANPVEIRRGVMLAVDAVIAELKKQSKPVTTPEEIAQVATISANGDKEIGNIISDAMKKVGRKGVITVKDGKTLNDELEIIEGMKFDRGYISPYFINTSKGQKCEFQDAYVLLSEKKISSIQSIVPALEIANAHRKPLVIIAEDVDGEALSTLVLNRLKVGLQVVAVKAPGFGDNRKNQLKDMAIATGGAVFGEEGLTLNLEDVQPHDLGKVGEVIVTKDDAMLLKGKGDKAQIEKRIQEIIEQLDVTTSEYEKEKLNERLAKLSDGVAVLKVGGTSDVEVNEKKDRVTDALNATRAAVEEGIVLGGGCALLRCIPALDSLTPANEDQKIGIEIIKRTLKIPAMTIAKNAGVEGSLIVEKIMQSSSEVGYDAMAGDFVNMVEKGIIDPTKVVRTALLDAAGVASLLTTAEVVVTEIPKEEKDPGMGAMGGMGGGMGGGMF
Chain of HSP60/HSP10 (P61604 whole entry, further chain): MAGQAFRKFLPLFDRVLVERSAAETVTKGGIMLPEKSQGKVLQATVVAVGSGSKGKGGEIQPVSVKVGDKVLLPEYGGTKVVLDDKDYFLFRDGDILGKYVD
Outline: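 Human HSP60/10 refolding of denatured MDH, run the same way as the GroEL/ES-dMDH assay. A binary complex of chaperonin and denatured MDH is formed, and refolding is started with ATP and HSP10. MDH activity is the read-out. DMSO is the negative control. IC50 values from replicate curves are log-averaged after ROUT outlier screening.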

[12] = Therapeutic index, ratio of CC50 for human THLE3 cells to EC50 for methicillin-resistant Staphylococcus aureus ATCC BAA-44; type: toxicity; conditions: read-out: Ratio CC50/EC50
Outline: (§3)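 Ratio of human-cell CC50 to MRSA (ATCC BAA-44) EC50. […] EC50 comes from inhibition of MRSA proliferation in liquid culture. Replicate values were log-transformed, screened for outliers (ROUT, Q 10%), then averaged and back-calculated. Values above 100 µM were entered as 126 µM.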

[13] = Therapeutic index, ratio of CC50 for HEK293 cells to EC50 for methicillin-resistant Staphylococcus aureus ATCC BAA-44; type: toxicity; conditions: human, read-out: Ratio CC50/EC50; outline: as §3

SMILES | CC50 (HEK293) | EC50 (Enterococcus faecium) | EC50 (Staphylococcus aureus [1]) | EC50 (Klebsiella pneumoniae) | EC50 (Staphylococcus aureus [2]) | IC50 (E. coli GroEL/ES [3]) | EC50 (Staphylococcus aureus [4]) | IC50 (E. coli GroEL/ES [5]) | EC50 (Acinetobacter baumannii) | CC50 [6] | Ratio EC50 (Staphylococcus aureus [7]) | EC50 (Staphylococcus aureus [8]) | IC50 [9] | EC50 (Pseudomonas aeruginosa) | EC50 (Enterobacter cloacae) | EC50 (Staphylococcus aureus [10]) | IC50 [11] | IC50 (HSP60/HSP10) | selectivity ratio [12] | selectivity ratio [13]
O=C(Nc1ccc(Sc2nc3ccccc3s2)c(Cl)c1)c1cccc(Br)c1O | 64 µM | 24 µM | 1 µM | > 100 µM | 5.6 µM | 9.5 µM | 0.45 µM | 3.8 µM | 2.9 µM | 19 µM | 5 - 15 | 0.71 µM | > 100 µM | > 100 µM | > 100 µM | 0.45 µM | > 63 µM |  |  | 
CN[C@H](CC(C)C)C(=O)N[C@H]1C(=O)N[C@@H](CC(N)=O)C(=O)N[C@H]2C(=O)N[C@H]3C(=O)N[C@H](C(=O)N[C@H](C(=O)O)c4cc(O)cc(O)c4-c4cc3ccc4O)[C@H](O)c3ccc(c(Cl)c3)Oc3cc2cc(c3O[C@@H]2O[C@H](CO)[C@@H](O)[C@H](O)[C@H]2O[C@H]2C[C@](C)(N)[C@H](O)[C@H](C)O2)Oc2ccc(cc2Cl)[C@H]1O [VANCOMYCIN] | > 100 µM | 0.6 µM | 0.54 µM | > 100 µM | > 100 µM | > 100 µM | 0.67 µM | > 100 µM | > 100 µM | > 100 µM |  | 0.52 µM | > 100 µM | > 100 µM | > 100 µM | 0.67 µM | > 63 µM | > 100 µM |  | 
O=C(Nc1ccc(Sc2nc3ccccc3s2)cc1)c1ccccc1O | 74 µM | 67 µM | 0.91 µM | > 100 µM | 2 µM | 40 µM | 0.2 µM | 87 µM | > 100 µM | 33 µM | 5 - 15 | 0.41 µM | > 100 µM | > 100 µM | > 100 µM | 0.2 µM | > 63 µM | > 100 µM |  | 
O=C(Nc1cccc(Cl)c1)c1cc(Br)cc(Br)c1O | 18 µM | 73 µM |  | 95 µM |  | 24 µM |  | 47 µM | 46 µM | 9.2 µM |  | 1.1 µM | > 100 µM | > 100 µM | 78 µM | 0.66 µM | 27 µM |  | > 50 | > 50
O=C(Nc1ccccc1)c1cc(Br)cc(Br)c1O [METABROMSALAN] | 34 µM | > 100 µM |  | > 100 µM |  | 61 µM |  | > 100 µM | > 100 µM | 25 µM |  | 2 µM | > 100 µM | > 100 µM | > 100 µM | 1.2 µM | 51 µM |  | > 50 | > 50
COc1ccc(Br)cc1C(=O)Nc1ccc(Sc2nc3ccccc3s2)cc1 | > 100 µM | > 100 µM |  | > 100 µM |  | > 100 µM |  | > 100 µM | > 100 µM | > 100 µM |  | > 100 µM | > 100 µM | > 100 µM | > 100 µM | > 100 µM | > 63 µM | > 100 µM |  | 
O=C(Nc1cccc(Cl)c1)c1ccccc1 | > 100 µM | > 100 µM |  | > 100 µM |  | > 100 µM |  | > 100 µM | > 100 µM | > 100 µM |  | > 100 µM | > 100 µM | > 100 µM | > 100 µM | > 100 µM | > 63 µM | > 100 µM |  | 
COc1c(Br)cc(Br)cc1C(=O)Nc1ccccc1 | > 100 µM | > 100 µM |  | > 100 µM |  | > 100 µM |  | > 100 µM | > 100 µM | > 100 µM |  | > 100 µM | > 100 µM | > 100 µM | > 100 µM | > 100 µM | > 63 µM | > 100 µM |  | 
